RGS8-Gao reg: regulators of human RGS8-Galphao interaction; response (percent of control binding), % at 10 µM; 0.34% of 220,000 active; AID 1423; multiplexed bead flow cytometry, RGS8-Galphao binding; actives lie on both sides; in the data active means response below about 60% or above about 140%; inactive means in between;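 further: Galphao activated as the GDP aluminium fluoride complex binding bead-coupled RGS8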
RGS7-Gao: modulates binding of RGS7 to human Galphao; P09471; Multiplexed bead flow cytometry; actives lie on both sides; binding response (% of control), % at 10 µM; 0.35% of 220,000 active; in the data active means binding response below about 49% or above about 150%; inconclusive means no clear call, values can overlap the other calls; inactive means in between;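 further: fluorescent Galphao held in activated GDP-AlF4 state binding bead-coupled RGS7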
RGS4-Gao reg: modulates binding of RGS4 to human Galphao; Multiplexed bead flow cytometry; actives lie on both sides; P09471; 0.33% of 220,000 active; binding response (% of control), % at 10 µM; in the data active means binding response below about 49% or above about 150%; inactive means in between;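 further: fluorescent Galphao activated with aluminum fluoride binding bead-coupled RGS4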
RGS16-Gao: regulators of human RGS16-Galphao interaction | O15492+P09471 | bead-based flow cytometry RGS16-Galphao binding, fluorescence; actives lie on both sides | binding response (% of control), % at 10 µM | 0.38% of 220,000 active;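 further: Galphao activated by GDP with aluminum fluoride before binding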
ABCG2 inh: human ABCG2 inhibition, ABCB1 as counter-screen | IgMXP3 cells, JC-1 efflux, flow cytometry | inhibition, % at 6.6 µM | 0.1% of 190,000 active | AID 1325;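 active means inhibition above 80%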
Target sequence (Q9UNQ0 whole entry, looked up): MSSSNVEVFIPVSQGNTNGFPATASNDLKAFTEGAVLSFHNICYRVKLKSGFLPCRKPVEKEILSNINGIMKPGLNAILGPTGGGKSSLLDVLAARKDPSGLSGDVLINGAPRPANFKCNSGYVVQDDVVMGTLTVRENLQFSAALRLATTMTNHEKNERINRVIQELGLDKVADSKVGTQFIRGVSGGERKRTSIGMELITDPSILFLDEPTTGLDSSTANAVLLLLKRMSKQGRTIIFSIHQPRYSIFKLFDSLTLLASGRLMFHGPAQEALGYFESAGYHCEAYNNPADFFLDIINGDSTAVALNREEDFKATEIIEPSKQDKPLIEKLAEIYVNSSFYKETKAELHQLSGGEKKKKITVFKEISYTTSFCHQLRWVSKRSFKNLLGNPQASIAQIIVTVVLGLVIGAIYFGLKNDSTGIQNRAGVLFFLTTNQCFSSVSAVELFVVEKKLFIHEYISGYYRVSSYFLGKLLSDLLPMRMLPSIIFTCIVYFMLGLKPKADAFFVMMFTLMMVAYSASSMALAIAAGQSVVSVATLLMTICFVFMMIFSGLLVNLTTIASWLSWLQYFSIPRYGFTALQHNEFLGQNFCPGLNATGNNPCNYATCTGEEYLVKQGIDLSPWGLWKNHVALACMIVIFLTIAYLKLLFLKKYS
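Assay system – ABCG2 IgMXP3 and barcoded ABCB1 CCRF-Adr cell mix · Input – 3 million cells/mL in well · Reagent – JC-1 fluorescent substrate · Compound – single test compound dose, 6.6 µM final · Timing – 10 min exposure at 25 °C with rotation, no wash · Detection – flow cytometry of retained JC-1 fluorescence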
ABCB1 inh: inhibitors of human ABCB1 transporter, ABCG2 counter-screen. P08183. CCRF-Adr cells, JC-1 efflux, flow cytometry. inhibition, % at 6.6 µM. 0.067% of 190,000 active. AID 1326; in the data active means inhibition above about 40%;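 further: higher value means more JC-1 retained so stronger ABCB1 efflux block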
RGS-Gao: RGS4-Galphao interaction regulator (human); 99% of 1,600 active; RGS4–Galpha-o binding response, % at 10 µM; shares compounds with RGS16-Gao; multiplexed bead flow cytometry, RGS–Galpha-o binding;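 further: fluorescently labeled Galpha-o bound to GDP with aluminium fluoride binding biotinylated RGS beads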
Biotin-avidin: biotin-avidin bead binding disruption counter-screen; 1,700 tested, under 10 active; inhibition, % at 10 µM; streptavidin beads, fluorescein-biotin binding, flow cytometry; shares compounds with RGS16-Gao; AID 1783;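 active means inhibition above 50%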;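 further: median green fluorescence of gated singlet beads compared with DMSO control wells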
RGS8-Gao single: RGS8-Galphao interaction regulation, single point confirmation. shares compounds with RGS16-Gao. binding response (% of control), % at 10 µM. 3% of 1,700 active. bead-based flow cytometry RGS8-Galphao binding, fluorescence; actives lie on both sides; in the data active means binding response below about 72% or above about 130%; inactive means in between;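 further: Galphao activated as GDP AlF4 complex before binding bead RGS8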
RGS7-Gao single: RGS7-Galphao interaction regulation, single point confirmation | shares compounds with RGS16-Gao | bead-based flow cytometry RGS7-Galphao binding; actives lie on both sides | response (percent of control binding), % at 10 µM | 7.8% of 1,700 active | AID 1837; in the data active means response below about 75% or above about 130%; inactive means in between;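 further: fluorescent Galphao activated with GDP and aluminum fluoride binding bead-coupled RGS7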
RGS16-Gao conf: RGS16-Galphao interaction regulation, single point confirmation; shares compounds with RGS16-Gao; response (% of control binding), % at 10 µM; bead-based flow cytometry, RGS16-Galphao binding; actives lie on both sides; 4% of 1,700 active; AID 1838; in the data active means response below about 74% or above about 130%; inactive means in between;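 further: Galphao activated as the GDP aluminium fluoride complex binding bead-coupled RGS16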
RGS4-Gao single: RGS4-Galphao interaction regulation, single point confirmation; AID 1840; shares compounds with RGS16-Gao; RGS4-Galphao binding, multiplexed bead flow cytometry; actives lie on both sides; binding response (% of control), % at 10 µM; 4% of 1,700 active; in the data active means binding response below about 74% or above about 130%; inactive means in between
RGS19-Gao single: RGS19-Galphao interaction regulation, single point confirmation. shares compounds with RGS16-Gao. bead-based flow cytometry RGS19-Galphao binding; actives lie on both sides. response (percent of control binding), % at 10 µM. 5% of 1,700 active; in the data active means response below about 50% or above about 160%; inactive means in between
Large screens that a line does not name were inactive (follow-up assays come after a bar, where shown); [ ] = another dose, or the depositor's remark. A selection: hits, their analogues and other compounds. The true share with any hit is near 0.83%. Unless noted, how the calls were made is not given here.

CC(NCc1ccc(S(N)(=O)=O)cc1)C(=O)Nc1cccc(Cl)c1 (stereo not given)	RGS7-Gao inconclusive (no result: ABCG2 inh, ABCB1 inh)
C#CCSc1ncc(-c2ccccc2)cn1	none
Cc1cccc(CSc2ncccc2C(=O)O)c1	RGS16-Gao 285[activator] | RGS-Gao 122 | Biotin-avidin inactive | RGS8-Gao single inactive | RGS7-Gao single inactive | RGS16-Gao conf inactive | RGS4-Gao single inactive | RGS19-Gao single inactive
CSc1nc2ccc(NS(=O)(=O)c3cccc(Cl)c3Cl)cc2s1	none
O=c1c2c3c(sc2nc(NCCOCCO)n1Cc1ccco1)CCCCC3	RGS8-Gao reg 45.6, RGS7-Gao inconclusive, RGS4-Gao reg 38.5 (no result: ABCG2 inh, ABCB1 inh) | Biotin-avidin inactive | RGS8-Gao single inactive | RGS7-Gao single inactive | RGS16-Gao conf inactive | RGS4-Gao single inactive | RGS19-Gao single inactive
CCc1cc(=O)oc2cc(C)c(CN3CCCC(C)C3)c(O)c12 (stereo not given)	none
CC(C)COc1ccc(C(=O)N/C(=C/c2cccc([N+](=O)[O-])c2)C(=O)O)cc1	RGS7-Gao inconclusive (no result: ABCG2 inh, ABCB1 inh)
N#Cc1nc(COc2ccc(F)cc2)oc1NCCN1CCOCC1	none
Cn1ccnc1SCC(=O)n1c2c(c3ccccc31)CCCC2	RGS8-Gao reg 55 | RGS-Gao 60 | Biotin-avidin inactive | RGS8-Gao single inactive | RGS7-Gao single inactive | RGS16-Gao conf inactive | RGS4-Gao single inactive | RGS19-Gao single inactive
CCC(=O)N1CCN(CCN=CC2=C(O)CC(C)(C)CC2=O)CC1	RGS8-Gao reg 146[activator] | RGS-Gao 105 | Biotin-avidin inactive | RGS8-Gao single inactive | RGS7-Gao single inactive | RGS16-Gao conf inactive | RGS4-Gao single inactive | RGS19-Gao single inactive
CCc1nccn1S(=O)(=O)c1cc(OC)c(Cl)cc1OC	RGS8-Gao reg 12, RGS7-Gao -76, RGS4-Gao reg -222 | Biotin-avidin inactive | RGS8-Gao single inactive | RGS7-Gao single 75 | RGS16-Gao conf inactive | RGS4-Gao single inactive | RGS19-Gao single inactive
Cc1ccc(NC(=O)NC(=O)N(C(C)C)S(C)(=O)=O)nc1	RGS16-Gao 239[activator] | RGS-Gao 100
CCOC(=O)C(C(=O)OCC)C(Nc1ccccc1)c1ccccc1 (stereo not given)	RGS16-Gao 9.4 | RGS-Gao 77 | Biotin-avidin inactive | RGS8-Gao single inactive | RGS7-Gao single inactive | RGS16-Gao conf inactive | RGS4-Gao single inactive | RGS19-Gao single inactive
Cc1ccc(OCC(=O)NNC(=O)C(=O)N2CCCC2)c(C)c1	RGS16-Gao 243.7[activator] | RGS-Gao 118.0 | Biotin-avidin inactive | RGS8-Gao single inactive | RGS7-Gao single inactive | RGS16-Gao conf inactive | RGS4-Gao single inactive | RGS19-Gao single inactive
COC(=O)NC(C)N1C(=O)C2C3C=CC(C3)C2C1=O (stereo not given)	none
O=C(OCC(=O)N1CCc2ccccc21)c1cccc(S(=O)(=O)N2CCCc3ccccc32)c1	none
CCN1C(=O)CC2(C[N+]3(C)CCC2CC3)C1=O (stereo not given)	none
O=C(CN1C(=O)CSC1=O)NC1CCCCC1	none
CCO[C@@H]1OC(C(=O)N2CCN(Cc3ccc4c(c3)OCO4)CC2)=C[C@H](c2cn(C(C)=O)c3ccccc23)[C@H]1CCCO	RGS7-Gao 167[activator] | RGS-Gao 137 | Biotin-avidin inactive | RGS8-Gao single inactive | RGS7-Gao single inactive | RGS16-Gao conf inactive | RGS4-Gao single inactive | RGS19-Gao single inactive
COc1ccccc1-c1nnc2n1N=C(c1ccc(O)c(O)c1)CS2	RGS8-Gao reg 58.6, RGS7-Gao 46.9 | RGS-Gao 55.6 | Biotin-avidin inactive | RGS8-Gao single inactive | RGS7-Gao single inactive | RGS16-Gao conf inactive | RGS4-Gao single inactive | RGS19-Gao single inactive
O=S(=O)(NCC1CCCO1)c1ccc(Cl)nc1 (stereo not given)	none (no result: RGS8-Gao reg, RGS7-Gao, RGS4-Gao reg, RGS16-Gao, ABCG2 inh, ABCB1 inh) | Biotin-avidin inactive | RGS8-Gao single inactive | RGS7-Gao single inactive | RGS16-Gao conf inactive | RGS4-Gao single inactive | RGS19-Gao single inactive
COc1ccc(-n2c(SCC(=O)Nc3cc(C)on3)nc3c(c2=O)SCC3)cc1	RGS8-Gao reg 166[activator] | RGS-Gao 122 | Biotin-avidin inactive | RGS8-Gao single inactive | RGS7-Gao single inactive | RGS16-Gao conf inactive | RGS4-Gao single inactive | RGS19-Gao single inactive
CCOC(=O)N1CCN(C(=O)C2CCN(C(=O)c3cc(OC)cc(OC)c3)CC2)CC1	RGS16-Gao 205.1[activator] | RGS-Gao 123.2 | Biotin-avidin inactive | RGS8-Gao single inactive | RGS7-Gao single inactive | RGS16-Gao conf inactive | RGS4-Gao single inactive | RGS19-Gao single inactive
CCC(C)NCC(=O)Nc1sc2c(c1C(N)=O)CCC2 (stereo not given)	none
O=C(Nc1ccc(Br)c2ccccc12)c1ccc2ccccc2c1O	RGS7-Gao inconclusive (no result: ABCG2 inh, ABCB1 inh)
COc1ccc(C(c2nnnn2C2CCCC2)N2CCC(C)CC2)c(OC)c1 (stereo not given)	RGS7-Gao 174[activator], RGS4-Gao reg 188[activator] (no result: RGS8-Gao reg, RGS16-Gao) | Biotin-avidin inactive | RGS8-Gao single inactive | RGS7-Gao single inactive | RGS16-Gao conf inactive | RGS4-Gao single inactive | RGS19-Gao single inactive
Cc1ccc(-n2c(N)c(C(=O)N3CCOCC3)sc2=S)cc1	RGS8-Gao reg 145.9[activator] | RGS-Gao 120.0

Assay outcomes as filed in PubChem.
